# Measurements taken from publication PMC7255057 (Journal of medicinal chemistry, 2019).
# Key:
# [1] = Dynamic light scattering of aggregates/micelles; format: physicochemical; settings: for aggregate size range (DLS intensity profile): 500 μM, 2.5% DMSO; for aggregates detectable by DLS in presence of HSA: with HSA
# EPAC1CBD [2] = biological target: T1, EPAC1CBD (Homo sapiens, UniProt O95398); test: Nonspecific interaction with EPAC1CBD by global NH-HSQC intensity losses; format: binding; settings: for type of aggregation-based inhibitor: NMR intensity losses and DLS
# T1 sequence (O95398 149-318 isoform O95398-3): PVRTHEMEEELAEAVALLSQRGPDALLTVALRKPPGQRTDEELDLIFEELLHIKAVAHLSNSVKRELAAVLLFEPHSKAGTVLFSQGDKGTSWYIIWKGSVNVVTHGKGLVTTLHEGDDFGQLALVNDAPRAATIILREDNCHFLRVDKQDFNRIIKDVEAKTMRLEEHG
# [3] = biological target: human serum albumin (HSA) Sudlow sites (Homo sapiens, UniProt P02768); test: Fluorescence competition with dansylated amino acids; format: binding
# Sequence of human serum albumin (HSA) Sudlow sites (P02768 25-609): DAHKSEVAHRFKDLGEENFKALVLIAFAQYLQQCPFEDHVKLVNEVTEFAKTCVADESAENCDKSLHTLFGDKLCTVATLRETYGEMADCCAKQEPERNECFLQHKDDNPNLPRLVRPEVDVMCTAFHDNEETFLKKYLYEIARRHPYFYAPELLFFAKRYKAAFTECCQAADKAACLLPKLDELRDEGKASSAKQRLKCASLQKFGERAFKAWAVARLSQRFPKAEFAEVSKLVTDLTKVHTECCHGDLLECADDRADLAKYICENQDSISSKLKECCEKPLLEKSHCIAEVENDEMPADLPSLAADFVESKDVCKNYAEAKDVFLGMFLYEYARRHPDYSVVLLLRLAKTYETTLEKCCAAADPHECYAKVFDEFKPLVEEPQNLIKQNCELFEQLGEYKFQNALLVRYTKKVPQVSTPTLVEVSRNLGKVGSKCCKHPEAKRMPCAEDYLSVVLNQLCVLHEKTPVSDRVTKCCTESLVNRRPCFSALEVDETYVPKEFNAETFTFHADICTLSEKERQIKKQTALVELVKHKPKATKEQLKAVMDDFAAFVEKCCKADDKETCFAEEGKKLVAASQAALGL
# How it was run: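 Dansylated arginine (Sudlow site 1, 1:1) or dansylated phenylalanine (sites 1 and 2) fluorescence with recombinant fatty-acid-free HSA on a plate reader. Excitation was 370 for both probes, with emission at 460 (DanR) or 480 nm (DanF). Probe affinity and stoichiometry came from direct titration. Competitions used 2.5 μM HSA with 100 μM probe and were least-squares fitted assuming no extra sites.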
# [4] = biological target: T2, EPAC1CBD (cAMP-binding domain of hEPAC1, residues 149–318) (Homo sapiens, UniProt O95398); test: NH-HSQC chemical shift titration of EPAC1CBD
# T2 sequence (O95398 149-318 isoform O95398-3): T1 sequence (O95398 149-318 isoform O95398-3)
# How it was run: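 100 μM human EPAC1 CBD (residues 149–318) in Tris NMR buffer was titrated with test compound, with or without HSA, and read by 1H-15N HSQC. DMSO was 0.5% per 100 μM compound. Compounded chemical-shift changes from 35 residues were least-squares fitted at 1:1, with ΔCCSmax free or fixed, to give Kd or apparent Kd. Peak intensities were normalised to the compound-free sample and averaged (I/I0).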
# [5] = biological target: T3, human serum albumin (HSA) (Homo sapiens, UniProt P02768); test: ANS fluorescence binding and competition on HSA; settings: for displacement of ANS from HSA: 2.5 μM HSA with 5 or 100 μM ANS
# T3 sequence (P02768 25-609): as above
# How it was run: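 Fluorescence competition with 2.5 μM HSA and 5 or 100 μM ANS. The test compound was titrated over a concentration range. Excitation was 360 nm, with emission read at 460 and 480 nm to detect blue shifts. Signals were normalised between ANS alone (minimum) and HSA:ANS (maximum). ANS stoichiometry and affinity on HSA were set beforehand by a Sudlow-type titration.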
# [6] = SPR on nonfunctionalized gold nanoparticle sensor; format: physicochemical; settings: for SPR signal relative to DMSO control: 50 μM and 250 μM, 1.25% DMSO
# EPAC1CBD [7] = biological target: T1, EPAC1CBD; test: DLS volume profile of EPAC1CBD in presence of ESIs; format: binding
# [8] = biological target: T3, human serum albumin (HSA); test: 13C-oleic acid displacement assay on HSA; format: binding; settings: 250 μM HSA, 1.5 mM OA
# How it was run: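 Recombinant globulin- and fatty-acid-free HSA at 250 μM in 20 mM NaPO4 pH 7.6, 50 mM NaCl in 99.9% D2O, held 37 °C 30 min. 13C-oleic acid (100 mM stock in DMSO-d6, warmed 50 °C 10 min) added to 1.5 mM final, then 37 °C 2 h. {13C–1H}-HSQC recorded with and without test compound at 298 K; site peaks A–H losing intensity mark displacement.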
# [9] = Transmission electron microscopy of aggregates; format: physicochemical; settings: 200 μM
# How it was run: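 Aggregate samples were applied to 400-mesh copper grids freshly coated with continuous amorphous carbon and glow-discharged at 5 mA for 15 s beforehand. Grids were imaged by transmission electron microscopy on a side-mounted cooled 4-megapixel CCD camera.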
Compound,aggregate size range (DLS intensity profile) [1],type of aggregation-based inhibitor (EPAC1CBD [2]),displacement of 13C-oleic acid from HSA [8],aggregate morphology (TEM) [9],EPAC1CBD NH-HSQC signal/intensity loss (EPAC1CBD [2]),aggregates detectable by DLS in presence of HSA [1],displacement of ANS from HSA [5],SPR signal relative to DMSO control [6],also measured
Triton X-100 [TX],,,,,no significant chemical shift changes or intensity losses,,,,average aggregate/micelle diameter (DLS) ([1]; compound in isolation): about 10 nm
"CN(C)c1cccc2c(S(=O)(=O)N[C@@H](CCCN=C(N)N)C(=O)O)cccc12 [DanR, dansyl-arginine]",,,,,,,,,"Kd ([3]; read-out: Kd for HSA Sudlow's Site I, fluorescence titration): ~25 µM"
"O=S(=O)(O)c1cccc2cccc(Nc3ccccc3)c12 [ANS, 8-anilinonaphthalene-1-sulfonic acid]",,,,,,,,,ANS binding stoichiometry and affinity for HSA ([5]; Scatchard plot): binds up to four sites on HSA with low micromolar affinity

# More lines, main results first:
aggregate size range (DLS intensity profile) [1],type of aggregation-based inhibitor (EPAC1CBD [2]),displacement of 13C-oleic acid from HSA [8],aggregate morphology (TEM) [9],Compound,EPAC1CBD NH-HSQC signal/intensity loss (EPAC1CBD [2]),aggregates detectable by DLS in presence of HSA [1],displacement of ANS from HSA [5],SPR signal relative to DMSO control [6],also measured
90–600 nm,Type A,displace OA at multiple sites,more amorphous morphology,C[C@@H]1CCc2c(cc(Br)c(F)c2Br)N1C=O [CE3F4R],no more than that caused by DMSO,no detectable aggregates in the presence of HSA,unable to displace ANS,no significant change in SPR signal,"coaggregate size with TX (DLS) ([1]; TX:CE3F4R 1:2 (0.0075% TX, 200 μM CE3F4R)): around 70 nm; increase of apparent Kd for EPAC1CBD binding caused by HSA ([4]; CE3F4R titration with vs without HSA): 5–10 fold; concentration at which dissociation from EPAC1CBD starts ([4]; presence of HSA): ≥ 750 µM; displacement of dansylated amino acids from HSA ([3]; concentrations below CAC): ineffective at displacing either of the dansylated amino acids from HSA; change of EPAC1CBD DLS volume profile (EPAC1CBD [7]; below or above CAC): does not result in any major change in the volume profile of EPAC1CBD"
90–600 nm,type B,displace OA at multiple sites,spherical micellar morphology,CC(C)(C)c1cc(C(=O)/C(C#N)=N/Nc2cccc(Cl)c2)no1 [ESI-09],substantial signal losses for EPAC1CBD peaks,no detectable aggregates in the presence of HSA,can fully displace even large excesses of ANS at low micromolar concentrations,significant difference for ESI-09 when injected at a concentration that is above its CAC,EPAC1CBD chemical shift changes with HSA relative to those without HSA ([4]; 100 μM ESI-09): < 20%; reduction of average chemical shift changes with HSA vs without HSA ([4]; ESI-09 concentration yielding similar intensity losses): ~ 30%; SPR signal with HSA relative to HSA and DMSO control ([6]; 250 μM ESI-09 with 25 μM HSA): no significant SPR signal increase; SPR signal with HSA relative to HSA and DMSO reference ([6]; 500 μM ESI-09 with 25 μM HSA): SPR signal significantly increases; ESI-09 concentration giving similar signal loss in presence of HSA (EPAC1CBD [2]; compared with 100 μM ESI-09 without HSA): around 400 μM; increase of EPAC1CBD HSQC intensities in presence of HSA (EPAC1CBD [2]; most ESI-09 concentrations): 30–40%; increase of EPAC1CBD size profile (DLS) (EPAC1CBD [7]; ESI concentration above CAC): up to 5 nm
